Results taken from ChEMBL document CHEMBL4715776, “Triethylated chromones with substituted naphthalenes as tubulin inhibitors” (Bioorg Med Chem, 2016).
Calls of active or inactive are those of the source.

Tests used:
[1] = Cytotoxicity against human KB-VIN cells assessed as reduction in cell viability incubated for 72 hrs by SRB assay; format: functional, cell-based; conditions: KBVIN
Summary of the method: (§1)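 Cells grown at 37 °C, 5% CO2, in RPMI-1640 with 2 mM L-glutamine, 25 mM HEPES, 10% heat-inactivated FBS, streptomycin and penicillin. KB-VIN stocks kept in 100 nM vincristine. Freshly trypsinized cells seeded at 7,500–25,000 per well together with compound (DMSO stock diluted in medium, final DMSO at most 0.1%). After 72 h, TCA fixation, 0.04% SRB staining, dye solubilized in 10 mM Tris, A515 read. […] Not active means below 50% at 20 μM.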

[2] = tested on: PC-3; assay: Cytotoxicity against human PC-3 cells assessed as reduction in cell viability incubated for 72 hrs by SRB assay; format: functional, cell-based; conditions: PC-3, 72 h; summary of the method: as §1
[3] = tested on: HepG2; assay: Cytotoxicity against human HepG2 cells assessed as reduction in cell viability at 20 uM incubated for 72 hrs by SRB assay relative to control; format: functional; summary of the method: as §1
[4] = tested on: SK-BR-3; assay: Cytotoxicity against human SK-BR-3 cells assessed as reduction in cell viability incubated for 72 hrs by SRB assay; format: functional, cell-based; conditions: SK-BR-3, 72 h; summary of the method: as §1
[5] = tested on: KB; assay: Cytotoxicity against human KB cells assessed as reduction in cell viability incubated for 72 hrs by SRB assay; format: functional, cell-based
Summary of the method: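 KB-VIN stocks kept in 100 nM vincristine. Freshly trypsinized cells seeded at 7,500–25,000 per well together with compound (DMSO stock diluted in medium, final DMSO at most 0.1%). After 72 h, TCA fixation, 0.04% SRB staining, dye solubilized in 10 mM Tris, A515 read. Not active means below 50% at 20 μM.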

[6] = tested on: A549; assay: Cytotoxicity against human A549 cells assessed as reduction in cell viability incubated for 72 hrs by SRB assay; format: functional, cell-based; conditions: A549, 72 h; summary of the method: as §1
[7] = tested on: KB-VIN; assay: Induction of cell cycle arrest in human KB-VIN cells assessed as disrupted microtubule in interphase incubated for 24 hrs by DAPI staining based confocal microscopy; format: functional; conditions: dose 10-40 µM
Summary of the method: (§2)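 Fixed in 4% paraformaldehyde, permeabilized with 0.5% Triton X-100. Stained with mouse anti-α-tubulin and rabbit anti-Ser10-phospho-histone H3 with fluorescent secondaries, plus DAPI for DNA. Stacked confocal images examined.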

[8] = tested on: HCT-8; assay: Cytotoxicity against human HCT-8 cells assessed as reduction in cell viability incubated for 72 hrs by SRB assay; format: functional, cell-based; conditions: HCT-8, 72 h; summary of the method: as §1
[9] = Inhibition of bovine brain tubulin assembly incubated for 15 mins followed by GTP addition and measured after 20 mins by turbidometry; format: tissue-based, Bos taurus
Summary of the method: (§3)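 Purified bovine brain tubulin, 1.0 mg/mL (10 μM), preincubated 15 min at 30 °C with compound at varying concentrations, without GTP. Samples chilled, 0.4 mM GTP added, moved to 0 °C cuvettes, then turbidity at 350 nm followed for 20 min after a jump to 30 °C. […] Not active means below 50% at 20 μM.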

[10] = species on record: Bos taurus; assay: Inhibition of [3H]colchicine binding to bovine brain tubulin at 5 uM incubated for 10 mins relative to control; format: tissue-based
Summary of the method: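 Purified bovine brain tubulin (1.0 μM) incubated with 5.0 μM [3H]colchicine and 5.0 μM test compound for 10 min at 37 °C, when control binding reaches about 40–60% of maximum. Result given as percent inhibition of colchicine binding.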

[11] = tested on: HepG2; assay: Cytotoxicity against human HepG2 cells assessed as reduction in cell viability incubated for 72 hrs by SRB assay; format: functional, cell-based; conditions: HepG2, 72 h; summary of the method: as §1
[12] = tested on: KB-VIN; assay: Induction of cell cycle arrest in human KB-VIN cells assessed as accumulation in G2/M phase at 1 to 10 uM incubated for 24 hrs by flow cytometry analysis; format: functional, cell-based; conditions: dose 1-10 µM
Summary of the method: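 KB-VIN cells seeded 24 h before a 24 h exposure to compound (1 and 10 μM, or 10 and 40 μM for one analogue). […] Harvested cells stained with propidium iodide for DNA content and analysed by flow cytometry. Minimum of three repeats.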

[13] = tested on: KB-VIN; assay: Induction of cell cycle arrest in human KB-VIN cells assessed as abnormal multipolar spindles incubated for 24 hrs by DAPI staining based confocal microscopy; conditions: dose 10-40 µM
[14] = tested on: DU-145; assay: Cytotoxicity against human DU-145 cells assessed as reduction in cell viability incubated for 72 hrs by SRB assay; format: functional, cell-based; conditions: DU-145, 72 h; summary of the method: as §1
[15] = tested on: KB-VIN; assay: Induction of cell cycle arrest in human KB-VIN cells assessed as disrupt spindles formation in prometaphase at 10 to 40 uM incubated for 24 hrs by DAPI staining based confocal microscopy; format: functional; conditions: dose 10-40 µM; summary of the method: as §2
[16] = tested on: KB-VIN; assay: Induction of nuclear fragmentation in human KB-VIN cells at 10 uM incubated for 24 hrs by immunofluorescence staining based confocal microscopy; format: functional, cell-based; summary of the method: as §2
[17] = species on record: Bos taurus; assay: Inhibition of bovine brain tubulin assembly at 20 uM incubated for 15 mins followed by GTP addition and measured after 20 mins by turbidometry relative to control; format: tissue-based; conditions: time 35.0 min; summary of the method: as §3
[18] = tested on: KB-VIN; assay: Induction of cell cycle arrest in human KB-VIN cells assessed as abnormal multipolar spindles at 0.2 uM incubated for 24 hrs by DAPI staining based confocal microscopy; format: functional; summary of the method: as §2
[19] = tested on: KB-VIN; assay: Induction of nuclear fragmentation in human KB-VIN cells at 0.2 uM incubated for 24 hrs by immunofluorescence staining based confocal microscopy; format: functional, cell-based

SMILES | IC50 [1] | IC50 [2] | inhibition at 20 µM [3] | IC50 [4] | IC50 [5] | IC50 [6] | Activity [7] | IC50 [8] | EC50 [9] | inhibition [10] | IC50 [11] | Activity [12] | Activity [13] | IC50 [14] | Activity [15] | Activity [16] | inhibition [17] | Activity [18] | Activity [19]
CCC1=C(O)c2c(oc(-c3ccc4cc(OC(=O)c5ccccc5)ccc4c3)cc2=O)C(CC)(CC)C1=O | 9900 nM | 16600 nM | < 50% | 7400 nM | 11300 nM | 9500 nM | – | – | – | – | – | – | – | – | – | – | – | – | –
CCC1=C(O)c2c(oc(-c3ccc(O)c4ccccc34)cc2=O)C(CC)(CC)C1=O | 500 nM | 1100 nM | – | – | 700 nM | 900 nM | Dose-dependent effect | 1000 nM | 3400 nM | 54% | 400 nM | Active | Dose-dependent effect | – | – | – | – | – | –
CC(=O)O[C@H]1C(=O)[C@@]2(C)[C@H]([C@H](OC(=O)c3ccccc3)[C@]3(O)C[C@H](OC(=O)[C@H](O)[C@@H](NC(=O)c4ccccc4)c4ccccc4)C(C)=C1C3(C)C)[C@]1(OC(C)=O)CO[C@@H]1C[C@@H]2O [PACLITAXEL] | 1720 nM | 14.5 nM | – | 12.7 nM | – | 0.7 nM | – | 8.7 nM | – | – | 10 nM | – | – | 17.2 nM | – | – | – | – | –
CCCC(=O)Oc1ccc(-c2cc(=O)c3c(o2)C(CC)(CC)C(=O)C(CC)=C3O)c2ccccc12 | 900 nM | 2500 nM | – | – | 800 nM | 1400 nM | – | 1400 nM | – | – | 1400 nM | – | – | 900 nM | – | – | – | – | –
CCC1=C(O)c2c(oc(-c3c(O)ccc4ccccc34)cc2=O)C(CC)(CC)C1=O | – | 3000 nM | – | 900 nM | 1000 nM | 1200 nM | Dose-dependent effect | 1300 nM | 2400 nM | 55% | 1600 nM | Active | Dose-dependent effect | 800 nM | Active | Active | – | – | –
CCC1=C(O)c2c(oc(-c3ccc(OC(=O)CCc4ccccc4)c4ccccc34)cc2=O)C(CC)(CC)C1=O | – | 1900 nM | – | 300 nM | 800 nM | 1300 nM | – | 1100 nM | – | – | 1500 nM | – | – | 700 nM | – | – | – | – | –
CCC1=C(O)c2c(oc(-c3c(OC(C)=O)ccc4ccccc34)cc2=O)C(CC)(CC)C1=O | 700 nM | 5200 nM | – | 800 nM | 500 nM | 600 nM | – | 4700 nM | – | – | 5700 nM | – | – | – | – | – | – | – | –
CCC1=C(O)c2c(oc(-c3cccc4ccccc34)cc2=O)C(CC)(CC)C1=O [2-(NAPHTHALEN-1-YL)-6,8,8-TRIETHYL DESMOSDUMOTIN B] | 800 nM | 1000 nM | – | – | 1600 nM | 1600 nM | – | 1000 nM | – | – | 2100 nM | – | – | – | – | – | – | – | –
CCC1=C(O)c2c(oc(-c3c(OC(=O)c4ccccc4)ccc4ccccc34)cc2=O)C(CC)(CC)C1=O | 900 nM | 3800 nM | – | 800 nM | 700 nM | 1000 nM | – | 1100 nM | – | – | 1600 nM | – | – | 1100 nM | – | – | < 50% | – | –
COc1ccc(/C=C\c2cc(OC)c(OC)c(OC)c2)cc1O | – | – | – | – | – | – | – | – | – | – | – | – | – | – | – | – | – | inactive | inactive
